Common to all, as to type: cell-based
One experiment addresses T1, Glucocorticoid receptor (Homo sapiens, UniProt P04150).
T1 sequence (P04150 whole entry): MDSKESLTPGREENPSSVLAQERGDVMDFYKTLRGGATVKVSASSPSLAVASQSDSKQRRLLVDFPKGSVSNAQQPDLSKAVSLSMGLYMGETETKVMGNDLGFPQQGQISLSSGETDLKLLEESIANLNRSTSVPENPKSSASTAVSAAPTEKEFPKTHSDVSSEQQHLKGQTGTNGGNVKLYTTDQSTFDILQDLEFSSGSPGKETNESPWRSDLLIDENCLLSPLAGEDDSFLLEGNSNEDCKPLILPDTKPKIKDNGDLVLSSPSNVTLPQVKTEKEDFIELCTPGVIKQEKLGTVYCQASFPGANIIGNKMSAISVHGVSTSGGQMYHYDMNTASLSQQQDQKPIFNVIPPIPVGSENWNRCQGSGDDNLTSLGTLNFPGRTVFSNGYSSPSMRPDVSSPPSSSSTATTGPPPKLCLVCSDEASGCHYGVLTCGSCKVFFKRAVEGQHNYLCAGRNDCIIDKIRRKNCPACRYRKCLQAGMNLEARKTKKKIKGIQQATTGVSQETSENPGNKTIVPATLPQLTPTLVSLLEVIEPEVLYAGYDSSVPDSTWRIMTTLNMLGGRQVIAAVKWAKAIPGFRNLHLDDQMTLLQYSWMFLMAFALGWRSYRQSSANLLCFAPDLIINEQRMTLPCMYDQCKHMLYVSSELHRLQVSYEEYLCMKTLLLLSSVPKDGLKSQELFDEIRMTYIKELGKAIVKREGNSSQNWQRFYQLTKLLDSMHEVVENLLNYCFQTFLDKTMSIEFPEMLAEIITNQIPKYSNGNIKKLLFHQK
Kind of experiment: Modulation of glucocorticoid receptor in human SKGT4 cells assessed as receptor translocation from cytoplasm to nucleus after 4 hrs by Hoechst staining relative to Dexamethasone.

The target of experiment [1] is T2, Mineralocorticoid receptor (Homo sapiens) (UniProt P08235).
T2 sequence (whole entry): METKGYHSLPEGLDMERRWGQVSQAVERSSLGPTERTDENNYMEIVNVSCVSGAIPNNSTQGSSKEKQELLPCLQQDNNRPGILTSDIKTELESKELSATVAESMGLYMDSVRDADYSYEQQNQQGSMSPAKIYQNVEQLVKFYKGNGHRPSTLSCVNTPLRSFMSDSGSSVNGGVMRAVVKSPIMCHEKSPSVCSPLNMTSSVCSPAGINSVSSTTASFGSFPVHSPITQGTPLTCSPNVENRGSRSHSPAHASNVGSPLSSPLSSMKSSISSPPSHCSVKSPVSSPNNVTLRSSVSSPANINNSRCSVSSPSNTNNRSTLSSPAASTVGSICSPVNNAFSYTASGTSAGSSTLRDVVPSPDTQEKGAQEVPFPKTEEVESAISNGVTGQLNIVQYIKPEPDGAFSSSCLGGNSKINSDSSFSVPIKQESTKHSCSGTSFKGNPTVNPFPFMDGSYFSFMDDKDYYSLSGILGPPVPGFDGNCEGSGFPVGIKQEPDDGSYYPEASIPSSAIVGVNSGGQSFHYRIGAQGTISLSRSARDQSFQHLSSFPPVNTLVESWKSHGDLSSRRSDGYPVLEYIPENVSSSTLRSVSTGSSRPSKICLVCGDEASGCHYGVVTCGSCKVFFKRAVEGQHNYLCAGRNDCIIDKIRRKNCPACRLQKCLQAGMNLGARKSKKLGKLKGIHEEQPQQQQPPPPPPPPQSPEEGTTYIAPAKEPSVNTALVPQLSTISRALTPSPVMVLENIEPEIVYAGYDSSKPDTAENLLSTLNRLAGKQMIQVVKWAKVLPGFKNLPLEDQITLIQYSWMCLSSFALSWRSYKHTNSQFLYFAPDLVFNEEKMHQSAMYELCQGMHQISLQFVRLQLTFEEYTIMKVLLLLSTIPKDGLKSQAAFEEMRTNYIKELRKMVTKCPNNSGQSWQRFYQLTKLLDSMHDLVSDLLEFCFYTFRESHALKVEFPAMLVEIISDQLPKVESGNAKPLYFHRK
Kind of experiment: Modulation of mineralocorticoid receptor in human SKGT4 cells assessed as receptor translocation from cytoplasm to nucleus at 50 uM after 4 hrs by Hoechst staining.

Experiment [2] has as its target T3, Glucocorticoid receptor (Homo sapiens) (UniProt P04150).
T3 sequence (whole entry): T1 sequence (P04150 whole entry)
Kind of experiment: Modulation of glucocorticoid receptor in human SKGT4 cells assessed as receptor translocation from cytoplasm to nucleus at 100 uM after 240 mins by Hoechst staining relative to Dexamethasone. Summed up:
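Time course in serum-starved SKGT-4 cells: 100 μM compound for 15, 30, 60, 120 or 240 min in 1% DMSO medium. Fixed, GR immunostained, Hoechst nuclear stain, high-content imaging. Background-corrected nuclear/cytoplasmic GR ratio normalised to Dex 100 nM; mean of two experiments in triplicate, compared with 1% DMSO.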

Calls of active or inactive are those of the source. The rule behind the calls is not given here.

In general, EC50 refers to the concentration that produces a half-maximal response. On to `C[C@H](CC(=O)O)[C@H]1CC[C@H]2[C@@H]3[C@@H](O)C[C@@H]4C[C@H](O)CC[C@]4(C)[C@H]3CC[C@]12C` [NORUCHOLIC ACID], for which the EC50 on Glucocorticoid receptor worked out at 105 µM.

With `C[C@H](C(=O)O)[C@H]1CC[C@H]2[C@@H]3[C@@H](O)C[C@@H]4C[C@H](O)CC[C@]4(C)[C@H]3CC[C@]12C`, on Glucocorticoid receptor, the EC50 came out at 99.7 µM.

As to `C[C@H](CCC(=O)O)[C@H]1CC[C@H]2[C@@H]3[C@@H](O)C[C@@H]4C[C@H](O)CC[C@]4(C)[C@H]3CC[C@]12C`, the result in experiment [1] was inactive. As for `C[C@H](CCC(=O)N1CCOCC1)[C@H]1CC[C@H]2[C@@H]3[C@@H](O)C[C@@H]4C[C@H](O)CC[C@]4(C)[C@H]3CC[C@]12C`, the result in experiment [2] was Active. The EC50 on Glucocorticoid receptor stood at 25.3 µM. Regarding `C[C@H](C#N)[C@H]1CC[C@H]2[C@@H]3[C@@H](O)C[C@@H]4C[C@H](O)CC[C@]4(C)[C@H]3CC[C@]12C`, the EC50 on Glucocorticoid receptor amounted to 130 µM. Regarding `CC(NC(=O)CC[C@@H](C)[C@H]1CC[C@H]2[C@@H]3[C@@H](O)C[C@@H]4C[C@H](O)CC[C@]4(C)[C@H]3CC[C@]12C)c1ccccc1` (stereo not given in full), on Glucocorticoid receptor, the EC50 came to 124 µM.

Take `C[C@H](CCC(=O)NC1CC1)[C@H]1CC[C@H]2[C@@H]3[C@@H](O)C[C@@H]4C[C@H](O)CC[C@]4(C)[C@H]3CC[C@]12C`: the outcome in experiment [2] was Active. The EC50 at Glucocorticoid receptor stood at 7.3 µM. For `C[C@H](CCC(=O)N1CCNCC1)[C@H]1CC[C@H]2[C@@H]3[C@@H](O)C[C@@H]4C[C@H](O)CC[C@]4(C)[C@H]3CC[C@]12C`, the EC50 at Glucocorticoid receptor is 50.8 µM.

On to `C[C@H](CCC(=O)NCCc1ccccc1)[C@H]1CC[C@H]2[C@@H]3[C@@H](O)C[C@@H]4C[C@H](O)CC[C@]4(C)[C@H]3CC[C@]12C`, for which, at Glucocorticoid receptor, the EC50 is 109 µM. The same measure, in the same setting: the result for `C[C@H](CCC#N)[C@H]1CC[C@H]2[C@@H]3[C@@H](O)C[C@@H]4C[C@H](O)CC[C@]4(C)[C@H]3CC[C@]12C` reads 101 µM. For `C[C@H](CCC(=O)N1CCN(Cc2ccccc2)CC1)[C@H]1CC[C@H]2[C@@H]3[C@@H](O)C[C@@H]4C[C@H](O)CC[C@]4(C)[C@H]3CC[C@]12C`, the outcome in experiment [2] was Active. Further, at Glucocorticoid receptor, the EC50 stood at 5.6 µM. Consider `C[C@H](CCC(=O)NCc1ccccc1)[C@H]1CC[C@H]2[C@@H]3[C@@H](O)C[C@@H]4C[C@H](O)CC[C@]4(C)[C@H]3CC[C@]12C`, for which, at Glucocorticoid receptor, the EC50 is 110 µM.

For the origin of these results see ChEMBL document CHEMBL1649063, “Ursodeoxycholic acid amides as novel glucocorticoid receptor modulators” (J Med Chem, 2011).
